Experiment [1] deals with Urochloa decumbens. The experiment is described as follows: Phytotoxicity against Urochloa decumbens seeds assessed as inhibition of aerial parts development at 5x10'-5 mol/kg measured at 21 days after seed sowing by green house trials. The format is functional.
Experiment [2] relates to Urochloa decumbens. The experiment is described as follows: Stimulation of aerial parts development in Urochloa decumbens pregerminated seeds at 5x10'-4 mol/l at 28 degC after 24 to 48 hr by sand based radicle elongation assay. The format is functional.
Experiment [3] has as its system Sorghum bicolor. The experiment is described as follows: Phytotoxic activity against Sorghum bicolor seeds assessed as inhibition of radicle growth at 10^-3 mol/l at 25 degC after 72 hr by filter-paper based radicle elongation assay. It is filed as functional. An outline of the steps: (§1)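 Test compounds suspended and sonicated 5 min. Aliquots of 4 mL wetted two sheets of filter paper in glass Petri dishes, with 20 seeds per dish. Tested at 10⁻⁴ and 10⁻³ mol L⁻¹. Incubated 72 h at 25 °C under fluorescent light. Radicle length measured and germination recorded (radicle ≥1 mm). Completely randomized design, five replications. Results as % radicle growth inhibition vs untreated controls; Tukey's test, P 0.05.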

For experiment [4], the system named is Ipomoea grandifolia. Briefly: Phytotoxicity against Ipomoea grandifolia seeds assessed as inhibition of root biomass development at […] measured at 21 days after seed sowing by green house trials.
Experiment [5] deals with Cucumis sativus. Briefly: Phytotoxic activity against Cucumis sativus (cucumber)seeds assessed as inhibition of radicle growth at 10^-3 mol/l at 25 degC after 72 hr by filter-paper based radicle elongation assay. It is filed as functional. An outline of the steps:
as §1

Experiment [6] concerns Ipomoea grandifolia. Briefly: Phytotoxicity against Ipomoea grandifolia pre-germinated seeds assessed as inhibition of root biomass development at 5x10'-4 mol/l at 28 degC after 24 to 48 hr by sand based radicle elongation assay. The format is functional.
Experiment [7] relates to Cucumis sativus. The experiment is described as follows: Phytotoxic activity against Cucumis sativus (cucumber)seeds assessed as inhibition of radicle growth at 10^-4 mol/l at 25 degC after 72 hr by filter-paper based radicle elongation assay. The format is functional. In outline:
as §1

In experiment [8] the test system is Urochloa decumbens. Briefly: Stimulation of root biomass development in Urochloa decumbens pregerminated seeds at 5x10'-4 mol/l at 28 degC after 24 to 48 hr by sand based radicle elongation assay. The format is functional.
Experiment [9] has as its system Ipomoea grandifolia. Briefly: Phytotoxicity against Ipomoea grandifolia pre-germinated seeds assessed as inhibition of aerial parts development at 5x10'-4 mol/l at 28 degC after 24 to 48 hr by sand based radicle elongation assay. It is filed as functional.
In experiment [10] the test system is Sorghum bicolor. Briefly: Phytotoxic activity against Sorghum bicolor seeds assessed as inhibition of radicle growth at 10^-4 mol/l at 25 degC after 72 hr by filter-paper based radicle elongation assay. The format is functional. In outline:
as §1

Experiment [11] concerns Ipomoea grandifolia. Briefly: Phytotoxicity against Ipomoea grandifolia seeds assessed as inhibition of aerial parts development at 5x10'-5 mol/kg measured at 21 days after seed sowing by green house trials. It is filed as functional.
Experiment [12] has as its system Urochloa decumbens. The experiment is described as follows: Phytotoxicity against Urochloa decumbens seeds assessed as inhibition of root biomass development at 5x10'-5 mol/kg measured at 21 days after seed sowing by green house trials. It is filed as functional.
Experiment [13] deals with Urochloa decumbens. The experiment is described as follows: Phytotoxicity against Urochloa decumbens pregerminated seeds assessed as inhibition of aerial parts development at 5x10'-4 mol/l at 28 degC after 24 to 48 hr by sand based radicle elongation assay. The format is functional.
The subject of experiment [14] is Urochloa decumbens. Briefly: Phytotoxicity against Urochloa decumbens pregerminated seeds assessed as inhibition of root biomass development at 5x10'-4 mol/l at 28 degC after 24 to 48 hr by sand based radicle elongation assay. It is filed as functional.

SMILES strings stand for the structures.

Experimental findings from ChEMBL document CHEMBL3046321, “Preparation of achiral and chiral (E)-enaminopyran-2,4-diones and their phytotoxic activity” (2009) are described below.

For `COC(=O)[C@@H](N/C(C)=C1\C(=O)C=C(C)OC1=O)C(C)C`, the “inhibition (INH)” value in the experiment on Urochloa decumbens [1] is -47.4%; in the experiment with Ipomoea grandifolia [4], 65.3%; with Ipomoea grandifolia [11] it was 67.7%; in the experiment with Urochloa decumbens [12], -45.7%. In addition, the Activity in the experiment on Urochloa decumbens [2] and in the experiment with Urochloa decumbens [8] was 46% in each case. The inhibition at 1000 µM with Sorghum bicolor [3] stood at 70.5%; in the experiment with Cucumis sativus [5] it was 80.8%. Moreover, the inhibition at 500 µM with Ipomoea grandifolia [6] is 65%; in the experiment with Ipomoea grandifolia [9] it was 68%. Further, the inhibition at 100 µM in the experiment with Cucumis sativus [7] is -6.4%; with Sorghum bicolor [10] it was 17.2%.

With `COC(=O)[C@H](C)N/C(C)=C1\C(=O)C=C(C)OC1=O`, the “inhibition (INH)” value with Urochloa decumbens [1] is 33.3%; with Ipomoea grandifolia [4], 61.7%; in the experiment on Ipomoea grandifolia [11], 56.9%; with Urochloa decumbens [12], 43.4%. Moreover, the values for the inhibition at 1000 µM with Sorghum bicolor [3] and in the experiment on Cucumis sativus [5] were 71.7% and 76.3%, respectively. For the same molecule, the inhibition at 500 µM was 33% in the experiment with Urochloa decumbens [13], 62% in the experiment with Ipomoea grandifolia [6], 46% with Urochloa decumbens [14] and 57% in the experiment on Ipomoea grandifolia [9]. Besides, the values for the inhibition at 100 µM in the experiment on Cucumis sativus [7] and in the experiment on Sorghum bicolor [10] were -0.3% and 21.6%, respectively.

`COC(=O)[C@H](Cc1ccccc1)N/C(C)=C1\C(=O)C=C(C)OC1=O`: the values for the inhibition at 1000 µM in the experiment with Sorghum bicolor [3] and in the experiment on Cucumis sativus [5] were 24.4% and 63.1%, respectively. Further, the inhibition at 100 µM was 2.1% in the experiment with Cucumis sativus [7] and -10.8% in the experiment on Sorghum bicolor [10].

On to `CC1=CC(=O)/C(=C(/C)NNc2ccc([N+](=O)[O-])cc2[N+](=O)[O-])C(=O)O1`, for which the figures for the inhibition at 1000 µM in the experiment with Sorghum bicolor [3] and with Cucumis sativus [5] were 75.8% and 77.6%, respectively. For the same molecule, the inhibition at 100 µM was 23.4% with Cucumis sativus [7] and 8.3% in the experiment with Sorghum bicolor [10].

In the case of `CCCCN/C(C)=C1\C(=O)C=C(C)OC1=O`, the inhibition at 1000 µM in the experiment on Sorghum bicolor [3] stood at 79.7%; in the experiment with Cucumis sativus [5] it was 44%. Further, the inhibition at 100 µM in the experiment on Cucumis sativus [7] is -10.4%; in the experiment on Sorghum bicolor [10], 48.3%.

Regarding `CC1=CC(=O)/C(=C(/C)NNc2ccccc2)C(=O)O1`, the results for the inhibition at 1000 µM in the experiment on Sorghum bicolor [3] and in the experiment with Cucumis sativus [5] were 27.2% and 19.2%, respectively. The inhibition at 100 µM with Cucumis sativus [7] is 29.5%; in the experiment with Sorghum bicolor [10], -26.5%.

Turning to `COc1ccc(N/C(C)=C2\C(=O)C=C(C)OC2=O)cc1`, the values for the inhibition at 1000 µM in the experiment with Sorghum bicolor [3] and in the experiment with Cucumis sativus [5] were 48.2% and 33.4%, respectively. The inhibition at 100 µM in the experiment on Cucumis sativus [7] was found to be 1.4%; in the experiment with Sorghum bicolor [10], 28.4%.

Consider `COC(=O)CN/C(C)=C1\C(=O)C=C(C)OC1=O`, for which the “inhibition (INH)” value in the experiment on Urochloa decumbens [1] is listed as 33.3%; with Ipomoea grandifolia [4], 34.3%; in the experiment with Ipomoea grandifolia [11] it was 41.7%; with Urochloa decumbens [12] it was 43.3%. The inhibition at 1000 µM in the experiment with Sorghum bicolor [3] was 59.3%; with Cucumis sativus [5] it was 69.1%. In addition, the inhibition at 500 µM in the experiment on Urochloa decumbens [13] came to 33%; in the experiment with Ipomoea grandifolia [6] it was 34%; with Urochloa decumbens [14] it was 44%; in the experiment with Ipomoea grandifolia [9], 42%. Moreover, the inhibition at 100 µM is -15.3% in the experiment on Cucumis sativus [7] and 7% with Sorghum bicolor [10].

Turning to `CC1=CC(=O)/C(=C(/C)Nc2cc(Cl)c([N+](=O)[O-])cc2O)C(=O)O1`, the “inhibition (INH)” value is recorded as -20.3% in the experiment on Urochloa decumbens [1], 32% in the experiment on Ipomoea grandifolia [4], 43.7% in the experiment with Ipomoea grandifolia [11] and -24% in the experiment on Urochloa decumbens [12]. The figures for the Activity in the experiment on Urochloa decumbens [2] and in the experiment on Urochloa decumbens [8] were 20% and 24%, respectively. Also, the inhibition at 1000 µM was 64.4% in the experiment with Sorghum bicolor [3] and 81.4% in the experiment with Cucumis sativus [5]. In addition, the inhibition at 100 µM worked out at 21.8% in the experiment with Cucumis sativus [7] and 4.3% in the experiment on Sorghum bicolor [10].

For `CC1=CC(=O)/C(=C(/C)Nc2cc([N+](=O)[O-])ccc2O)C(=O)O1`, the “inhibition (INH)” value in the experiment with Urochloa decumbens [1] amounted to 15%; in the experiment with Ipomoea grandifolia [4] it was 79.9%; in the experiment on Ipomoea grandifolia [11], 78.9%; with Urochloa decumbens [12], 15.3%. Further, the figures for the inhibition at 1000 µM with Sorghum bicolor [3] and in the experiment with Cucumis sativus [5] were 55.6% and 58.1%, respectively. The inhibition at 500 µM is 15% with Urochloa decumbens [13], 81% in the experiment with Ipomoea grandifolia [6], 15% in the experiment with Urochloa decumbens [14] and 76% in the experiment with Ipomoea grandifolia [9]. Besides, the inhibition at 100 µM in the experiment on Cucumis sativus [7] was -12.4%; in the experiment with Sorghum bicolor [10], 3.9%.

Turning to `CC1=CC(=O)/C(=C(/C)Nc2ccccc2Cl)C(=O)O1`, the inhibition at 1000 µM in the experiment on Sorghum bicolor [3] came out at 85.2%; in the experiment on Cucumis sativus [5] it was 88.3%. Besides, the inhibition at 100 µM in the experiment on Cucumis sativus [7] amounted to 54.5%; in the experiment on Sorghum bicolor [10], 32.9%.

Turning to `CC1=CC(=O)/C(=C(/C)Nc2ccccc2O)C(=O)O1`, the values for the inhibition at 1000 µM in the experiment on Sorghum bicolor [3] and with Cucumis sativus [5] were 73.7% and 69.3%, respectively. In addition, the inhibition at 100 µM in the experiment with Cucumis sativus [7] came to 7.8%; in the experiment with Sorghum bicolor [10] it was 39.9%.

`CC1=CC(=O)/C(=C(/C)Nc2ccccc2)C(=O)O1`: the values for the inhibition at 1000 µM with Sorghum bicolor [3] and with Cucumis sativus [5] were 62% and 81.1%, respectively. In addition, the inhibition at 100 µM in the experiment with Cucumis sativus [7] is -10.4%; with Sorghum bicolor [10], 7.2%.

Take `CCCN/C(C)=C1\C(=O)C=C(C)OC1=O`: the inhibition at 1000 µM in the experiment with Sorghum bicolor [3] is 75.4%; with Cucumis sativus [5] it was 46.2%. Also, the inhibition at 100 µM with Cucumis sativus [7] is -15.7%; with Sorghum bicolor [10] it was 19.9%.

Take `CC[C@H](C)N/C(C)=C1\C(=O)C=C(C)OC1=O`: the “inhibition (INH)” value in the experiment with Urochloa decumbens [1] amounted to 70.8%; with Ipomoea grandifolia [4], 83%; in the experiment with Ipomoea grandifolia [11] it was 84.4%; with Urochloa decumbens [12] it was 65.5%. Also, the values for the inhibition at 1000 µM in the experiment with Sorghum bicolor [3] and with Cucumis sativus [5] were 79.3% and 87.5%, respectively. Also, the inhibition at 500 µM in the experiment on Urochloa decumbens [13] turned out to be 71%; with Ipomoea grandifolia [6], 81%; with Urochloa decumbens [14], 66%; in the experiment with Ipomoea grandifolia [9] it was 84%. Further, the inhibition at 100 µM in the experiment on Cucumis sativus [7] was 15%; in the experiment on Sorghum bicolor [10] it was 46.2%.

Take `CC1=CC(=O)/C(=C(/C)NCc2ccccc2)C(=O)O1`: the “inhibition (INH)” value is 22.8% in the experiment with Urochloa decumbens [1], 79.6% in the experiment with Ipomoea grandifolia [4], 85.9% in the experiment on Ipomoea grandifolia [11] and 39.3% in the experiment with Urochloa decumbens [12]. For the same molecule, the results for the inhibition at 1000 µM in the experiment on Sorghum bicolor [3] and in the experiment on Cucumis sativus [5] were 70.8% and 65.5%, respectively. For the same molecule, the inhibition at 500 µM in the experiment with Ipomoea grandifolia [6] was 81%; with Ipomoea grandifolia [9], 84%. Besides, the inhibition at 100 µM in the experiment with Cucumis sativus [7] was 20.1%; in the experiment on Sorghum bicolor [10] it was 45%.

Consider `CC(=O)C1C(=O)C=C(C)OC1=O` (stereo not drawn) [DEHYDROACETIC ACID], for which the “inhibition (INH)” value in the experiment with Urochloa decumbens [1] is on record as -41.2%; in the experiment on Ipomoea grandifolia [4], 40.7%; with Ipomoea grandifolia [11] it was 7.6%; in the experiment with Urochloa decumbens [12] it was -67.7%. Moreover, the Activity with Urochloa decumbens [2] was determined as 41%; in the experiment with Urochloa decumbens [8], 68%. In addition, the inhibition at 1000 µM came out at 82.7% in the experiment on Sorghum bicolor [3] and 87.6% with Cucumis sativus [5]. The figures for the inhibition at 500 µM in the experiment with Urochloa decumbens [13] and with Urochloa decumbens [14] were 8% and 41%, respectively. Further, the inhibition at 100 µM with Cucumis sativus [7] is 36.7%; with Sorghum bicolor [10] it was 34.6%.

As usually defined, the inhibition is the relative decrease from the control value, in per cent.
